Test results from ChEMBL document CHEMBL2331531, “Synthesis and biological evaluation of urea derivatives as highly potent and selective rho kinase inhibitors” (J Med Chem, 2013).
pIC50: −log10 of the molar value.

Tests used:
[1] = target: Rho-associated protein kinase 2 (Homo sapiens, UniProt O75116); assay: Inhibition of ROCK2 (unknown origin) after 4 hrs by HTRF assay
[2] = Half life in human liver microsomes; type: ADME, Microsome
[3] = Inhibition of PKA (unknown origin) after 70 mins by luminescence assay; design: species or system Homo sapiens
[4] = Inhibition of ROCK-mediated myosin light chain bisphosphorylation in rat A7R5 cells after 1 hr by fluorescence assay in presence of L-alpha-lysophosphatidic acid; type: cell-based
How it was run: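 A7r5 cells in 20% FBS DMEM, plated 5000/well overnight, serum-starved 4 h in 0.05% FBS DMEM; compound 13333 nM to 18 nM final for 1 h, then 10 μM LPA 10 min; fixed, permeabilized, anti-ppMLC plus IR800 secondary; infrared scan, ppMLC signal normalized to TO-PRO-3 nuclear signal. IC50 as mean of two or more experiments.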

Rho-associated protein kinase 2, sequence (O75116 whole entry): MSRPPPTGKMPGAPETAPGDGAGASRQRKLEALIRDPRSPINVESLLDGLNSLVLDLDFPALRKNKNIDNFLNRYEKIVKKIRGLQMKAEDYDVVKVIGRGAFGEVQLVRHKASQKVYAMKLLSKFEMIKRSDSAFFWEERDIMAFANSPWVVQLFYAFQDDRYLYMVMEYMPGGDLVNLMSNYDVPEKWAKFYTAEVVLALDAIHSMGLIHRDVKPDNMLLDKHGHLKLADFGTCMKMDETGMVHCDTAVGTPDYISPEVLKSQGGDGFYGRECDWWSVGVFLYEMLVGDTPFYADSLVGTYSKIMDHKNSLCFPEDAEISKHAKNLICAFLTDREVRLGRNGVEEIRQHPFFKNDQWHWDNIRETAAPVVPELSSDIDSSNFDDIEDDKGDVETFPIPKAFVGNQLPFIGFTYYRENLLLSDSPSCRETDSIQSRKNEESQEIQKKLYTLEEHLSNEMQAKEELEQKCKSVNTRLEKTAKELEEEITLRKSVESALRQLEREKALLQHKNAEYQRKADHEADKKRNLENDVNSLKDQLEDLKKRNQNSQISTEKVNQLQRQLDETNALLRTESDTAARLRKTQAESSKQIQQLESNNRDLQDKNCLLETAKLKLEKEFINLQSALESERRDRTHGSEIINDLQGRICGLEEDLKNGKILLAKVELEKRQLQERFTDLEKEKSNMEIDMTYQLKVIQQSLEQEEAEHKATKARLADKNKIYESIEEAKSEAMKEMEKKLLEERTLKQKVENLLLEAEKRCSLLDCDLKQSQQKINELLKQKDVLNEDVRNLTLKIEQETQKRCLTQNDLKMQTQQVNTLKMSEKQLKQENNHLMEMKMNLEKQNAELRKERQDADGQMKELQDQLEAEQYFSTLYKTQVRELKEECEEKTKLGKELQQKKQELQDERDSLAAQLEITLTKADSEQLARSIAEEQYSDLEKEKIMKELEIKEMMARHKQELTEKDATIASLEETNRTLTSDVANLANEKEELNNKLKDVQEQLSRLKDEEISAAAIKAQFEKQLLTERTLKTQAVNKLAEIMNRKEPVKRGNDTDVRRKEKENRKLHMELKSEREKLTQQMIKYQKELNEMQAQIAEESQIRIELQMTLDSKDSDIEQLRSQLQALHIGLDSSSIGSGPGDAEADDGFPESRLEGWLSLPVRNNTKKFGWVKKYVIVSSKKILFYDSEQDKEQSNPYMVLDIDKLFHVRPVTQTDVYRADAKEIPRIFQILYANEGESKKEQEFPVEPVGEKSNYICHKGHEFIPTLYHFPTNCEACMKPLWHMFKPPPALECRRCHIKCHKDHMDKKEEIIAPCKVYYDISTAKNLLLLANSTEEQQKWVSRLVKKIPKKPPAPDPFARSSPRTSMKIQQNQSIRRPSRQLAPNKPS

| SMILES | pIC50 [1] | half-life [2] | pIC50 [3] | pIC50 [4] |
| --- | --- | --- | --- | --- |
| O=C(Nc1ccc(-c2cn[nH]c2)cc1)NC(CCO)c1ccccc1 (stereo not given) | 9.00 | > 120 min | 6.36 | 7.32 |
| COc1cccc(CN(CCO)C(=O)Nc2ccc(-c3cn[nH]c3)cc2OCCO)c1 | > 9.00 | – | 6.21 | 6.66 |
| COc1cccc(CN(CCN(C)C)C(=O)Nc2ccc(-c3cn[nH]c3)cc2OCCN(C)C)c1 | 6.77 | – | – | – |
| COc1cccc(CN(C(=O)Nc2ccc(-c3cn[nH]c3)cc2)C(C)C)c1 | 8.52 | 11 min | 4.73 | 7.17 |
| COCCN(Cc1cccc(OC)c1)C(=O)Nc1ccc(-c2cn[nH]c2)cc1 | 7.77 | 21 min | 4.98 | 6.74 |
| COc1cccc(CN(CCCN2CCOCC2)C(=O)Nc2ccc(-c3cn[nH]c3)cc2)c1 | 8.40 | 4 min | 6.14 | 7.08 |
| COc1cccc(CN(CCCN2CCCCC2)C(=O)Nc2ccc(-c3cn[nH]c3)cc2)c1 | 8.40 | 14 min | 6.09 | 7.12 |
| O=C(Nc1ccc(-c2cn[nH]c2)cc1F)N(CCO)Cc1ccccc1 | 7.85 | > 120 min | 5.99 | 7.48 |
| O=C(Nc1ccccc1)Nc1ccc(-c2cn[nH]c2)cc1 | 6.52 | – | < 4.70 | – |
| O=C(NCCc1ccccc1)Nc1ccc(-c2cn[nH]c2)cc1 | 7.06 | – | 5.51 | < 5.57 |
| O=C(NCCCc1ccccc1)Nc1ccc(-c2cn[nH]c2)cc1 | 5.99 | – | < 4.70 | – |
| O=C(Nc1ccc(-c2cn[nH]c2)cc1)OCc1ccccc1 | 8.15 | – | < 4.70 | < 5.57 |
| O=C(Nc1ccc(-c2cn[nH]c2)cc1)OCCc1ccccc1 | 7.26 | – | < 4.70 | 5.58 |
| O=C(CCc1ccccc1)Nc1ccc(-c2cn[nH]c2)cc1 | 7.62 | – | 6.58 | 7.04 |
| O=C(Nc1ccc(-c2cn[nH]c2)cc1)N1CCc2ccccc2C1 | 6.55 | – | 5.10 | – |
| O=C(NCC1CCCCC1)Nc1ccc(-c2cn[nH]c2)cc1 | 6.12 | – | < 4.70 | – |
| COc1cccc(CNC(=O)Nc2ccc(-c3cn[nH]c3)cc2)c1OC | 6.60 | – | < 4.70 | – |
| COc1ccc(CNC(=O)Nc2ccc(-c3cn[nH]c3)cc2)c(OC)c1 | 6.48 | – | 4.95 | – |
| COc1ccc(OC)c(CNC(=O)Nc2ccc(-c3cn[nH]c3)cc2)c1 | 6.24 | – | < 4.70 | – |
| COc1cccc(OC)c1CNC(=O)Nc1ccc(-c2cn[nH]c2)cc1 | 6.03 | – | 4.87 | – |
| COc1ccc(CNC(=O)Nc2ccc(-c3cn[nH]c3)cc2)cc1OC | 6.37 | – | < 4.70 | – |
| COc1cc(CNC(=O)Nc2ccc(-c3cn[nH]c3)cc2)cc(OC)c1 | 6.55 | – | < 4.70 | – |
| COc1ccc(CNC(=O)Nc2ccc(-c3cn[nH]c3)cc2)cc1F | 6.45 | – | 6.29 | – |
| COc1cccc(CNC(=O)N(C)c2ccc(-c3cn[nH]c3)cc2)c1 | 7.06 | – | < 4.70 | – |
| COc1cccc(CNC(=O)N(CCO)c2ccc(-c3cn[nH]c3)cc2)c1 | 6.21 | – | < 4.70 | – |
| COc1cccc(CNC(=O)N(CCN(C)C)c2ccc(-c3cn[nH]c3)cc2)c1 | 5.53 | – | 5.38 | – |
| COc1cccc(CNC(=O)N(CCN2CCCC2)c2ccc(-c3cn[nH]c3)cc2)c1 | < 4.70 | – | < 4.70 | – |
| COc1cccc(CNC(=O)N(CCCN(C)C)c2ccc(-c3cn[nH]c3)cc2)c1 | 5.48 | – | 4.92 | – |
| CCN(Cc1cccc(OC)c1)C(=O)Nc1ccc(-c2cn[nH]c2)cc1 | 9.00 | 25 min | 5.33 | 7.36 |
| COc1cccc(CN(C(=O)Nc2ccc(-c3cn[nH]c3)cc2)C2CC2)c1 | 9.00 | 25 min | 5.77 | 8.40 |
